Data published in ChEMBL document CHEMBL5104117, “Armeniaspirol analogues with more potent Gram-positive antibiotic activity show enhanced inhibition of the ATP-dependent proteases ClpXP and ClpYQ” (RSC Med Chem, 2022).
Converted amounts (≈) assume the structure as drawn. The source made the active and inactive calls. The calls are words filed in the database; no cut-off is given here.

What was measured:
Enterococcus faecalis [1] = experiment: Bacteriostatic activity against vancomycin resistant Enterococcus faecalis NJ3 assessed as inhibition of bacterial growth by microtiter broth dilution method; assay type: functional, organism-based
Pseudomonas aeruginosa [2] = experiment: Antibiotic activity against Pseudomonas aeruginosa PA01 assessed as inhibition of bacterial growth incubated for 16 hrs by microtiter broth dilution method; assay type: functional
Staphylococcus aureus [3] = experiment: Antibiotic activity against methicillin-resistant Staphylococcus aureus IA116-USA100 assessed as inhibition of bacterial growth incubated for 16 hrs by microtiter broth dilution method; assay type: functional
How it was run: (§1)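 Microtiter broth dilution assay in liquid medium, run alongside MBC determination, against a Gram-positive panel; the MIC was read as growth inhibition.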

Staphylococcus aureus [4] = experiment: Antibiotic activity against methicillin-resistant Staphylococcus aureus LAC-Fitz-USA300 assessed as inhibition of bacterial growth incubated for 16 hrs by microtiter broth dilution method; assay type: functional; how it was run: as §1
Staphylococcus aureus [5] = experiment: Bacteriostatic activity against methicillin-resistant Staphylococcus aureus MN8-USA200 assessed as inhibition of bacterial growth by microtiter broth dilution method; assay type: functional, organism-based
Staphylococcus aureus [6] = experiment: Bacteriostatic activity against methicillin-resistant Staphylococcus aureus IA116-USA100 assessed as inhibition of bacterial growth by microtiter broth dilution method; assay type: functional, organism-based
Staphylococcus aureus [7] = experiment: Antibiotic activity against methicillin-resistant Staphylococcus aureus MN8-USA200 assessed as inhibition of bacterial growth incubated for 16 hrs by microtiter broth dilution method; assay type: functional; how it was run: as §1
Staphylococcus aureus [8] = experiment: Antibiotic activity against methicillin-resistant Staphylococcus aureus MW2-USA400 assessed as inhibition of bacterial growth incubated for 16 hrs by microtiter broth dilution method; assay type: functional; how it was run: as §1
Staphylococcus aureus [9] = experiment: Bacteriostatic activity against methicillin-resistant Staphylococcus aureus MW2-USA400 assessed as inhibition of bacterial growth by microtiter broth dilution method; assay type: functional, organism-based
Pseudomonas aeruginosa [10] = experiment: Bacteriostatic activity against Pseudomonas aeruginosa PA01 assessed as inhibition of bacterial growth by microtiter broth dilution method; assay type: functional, organism-based
Staphylococcus aureus [11] = experiment: Bacteriostatic activity against methicillin-resistant Staphylococcus aureus LAC-Fitz-USA300 assessed as inhibition of bacterial growth by microtiter broth dilution method; assay type: functional, organism-based
Enterococcus faecalis [12] = experiment: Antibiotic activity against vancomycin resistant Enterococcus faecalis NJ3 assessed as inhibition of bacterial growth incubated for 16 hrs by microtiter broth dilution method; assay type: functional; how it was run: as §1
[13] = Inhibition of C-terminal His tagged Bacillus subtilis ClpY/ClpQ expressed in Escherichia coli BL21 (DE3) using Cbz-Gly-Gly-Leu-AMC as peptide substrate by Cheng-prusoff equation analysis
How it was run: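 Recombinant purified B. subtilis ClpYQ was used for inhibition kinetics. Peptide hydrolysis of the fluorogenic substrate Cbz-GGL-AMC at 100 μM was followed over a range of compound concentrations to give a dose-response curve.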

Staphylococcus aureus [14] = experiment: Inhibition of ClpX/ClpP activity in methicillin-resistant Staphylococcus aureus USA300 assessed as increase in urease activation incubated of overnight by phenol red dye based microplate reader analysis
How it was run: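 Cell-based ClpXP readout in MRSA USA300 grown in Christensen's urea medium with phenol red indicator. ClpXP inhibition raises urease activity, which hydrolyses urea and releases ammonia, and the rising pH turns the medium from yellow to red. Minimum effective concentration (MEC) was taken as the lowest level that raised urease activity above background.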

Escherichia coli = experiment: Antibiotic activity against Escherichia coli with delta.tolC mutation assessed as inhibition of bacterial growth by microtiter broth dilution method; assay type: functional, organism-based
Staphylococcus aureus [15] = experiment: Antibiotic activity against methicillin-resistant Staphylococcus aureus USA300 assessed as inhibition of bacterial growth incubated for 16 hrs in presence of BSA by microtiter broth dilution method; assay type: functional
How it was run: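 MIC by microtiter broth dilution against MRSA USA300, with bovine serum albumin added to the medium to assess the effect of protein binding.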

[16] = Toxicity in sheep RBC assessed as induction of hemolysis at 200 uM and measured after 1 hr relative to control; assay type: cell-based, Ovis aries, Erythrocyte; details: sheep red blood cells, read-out: Activity
How it was run: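 Hemolytic activity was measured as percent lysis of sheep erythrocytes, with compound tested up to 200 μM.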

[17] = Cytotoxicity against human A549 cells assessed as number of viable cells at 100 uM incubated for 24 hrs by calcein-AM and ethidium homodimer-1 staining based flow cytometry; assay type: toxicity, cell-based; details: read-out: Activity
How it was run: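 A549 human lung epithelial carcinoma cells were incubated with compound at up to 100 μM and stained with calcein-AM and ethidium homodimer-1. Viable and dead fractions were determined by confocal microscopy and flow cytometry, against a vehicle control.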

| SMILES | Activity (Enterococcus faecalis [1]) | MIC (Pseudomonas aeruginosa [2]) | MIC (Staphylococcus aureus [3]) | MIC (Staphylococcus aureus [4]) | Activity (Staphylococcus aureus [5]) | Activity (Staphylococcus aureus [6]) | MIC (Staphylococcus aureus [7]) | MIC (Staphylococcus aureus [8]) | Activity (Staphylococcus aureus [9]) | Activity (Pseudomonas aeruginosa [10]) | Activity (Staphylococcus aureus [11]) | MIC (Enterococcus faecalis [12]) | Ki [13] | MEC (Staphylococcus aureus [14]) | Activity (Escherichia coli) | MIC (Staphylococcus aureus [15]) | hemolysis at 1 h, 200 µM [16] | viability at 24 h, 100 µM [17] |
| --- | --- | --- | --- | --- | --- | --- | --- | --- | --- | --- | --- | --- | --- | --- | --- | --- | --- | --- |
| Cc1c(O)c(Cl)cc2c1OC1(C2=O)C(Cl)=C(Cl)C(=O)N1Cc1ccc(C(F)(F)F)cc1 (stereo unspecified) | Active | > 32 µg/mL | 16 µg/mL (≈ 32.5 µM) | 16 µg/mL (≈ 32.5 µM) | Active | Active | 16 µg/mL (≈ 32.5 µM) | 16 µg/mL (≈ 32.5 µM) | Active | Active | Active | 32 µg/mL (≈ 65 µM) | – | – | – | – | – | – |
| CCCCCCCCCCCCN1C(=O)C(Cl)=C(Cl)C12Oc1c(cc(Cl)c(O)c1C)C2=O (stereo unspecified) | Active | > 32 µg/mL | 2 µg/mL (≈ 3.98 µM) | 1 µg/mL (≈ 1.99 µM) | Active | Active | 2 µg/mL (≈ 3.98 µM) | 2 µg/mL (≈ 3.98 µM) | Active | Active | Active | 0.5 µg/mL (≈ 0.994 µM) | 1000 nM | 0.5 µg/mL | – | – | – | – |
| CCCCCCc1c(O)c(Cl)cc2c1OC1(C2=O)C(Cl)=C(Cl)C(=O)N1C (stereo unspecified) | Active | > 32 µg/mL | 4 µg/mL (≈ 9.55 µM) | 4 µg/mL (≈ 9.55 µM) | Active | Active | 4 µg/mL (≈ 9.55 µM) | 4 µg/mL (≈ 9.55 µM) | Active | Active | Active | 8 µg/mL (≈ 19.1 µM) | 3200 nM | 1 µg/mL | Active | > 32 µg/mL | < 15% | > 95% |
| CCCCCCN1C(=O)C(Cl)=C(Cl)C12Oc1c(cc(Cl)c(O)c1C)C2=O (stereo unspecified) | Active | > 32 µg/mL | 4 µg/mL (≈ 9.55 µM) | 4 µg/mL (≈ 9.55 µM) | Active | Active | 4 µg/mL (≈ 9.55 µM) | 8 µg/mL (≈ 19.1 µM) | Active | Active | Active | 8 µg/mL (≈ 19.1 µM) | – | – | – | – | – | – |
| CCCCCCc1c(O)c(Cl)cc2c1OC1(C2=O)C(Cl)=C(Cl)C(=O)N1CCCCCC (stereo unspecified) | Active | > 32 µg/mL | 1 µg/mL (≈ 2.05 µM) | 1 µg/mL (≈ 2.05 µM) | Active | Active | 1 µg/mL (≈ 2.05 µM) | 1 µg/mL (≈ 2.05 µM) | Active | Active | Active | 2 µg/mL (≈ 4.09 µM) | 1300 nM | 0.067 µg/mL | – | 32 µg/mL | < 5% | > 95% |
| Cc1c(O)c(Cl)cc2c1OC1(C2=O)C(Cl)=C(Cl)C(=O)N1C (stereo unspecified) | Active | > 32 µg/mL | > 32 µg/mL | > 32 µg/mL | Active | Active | > 32 µg/mL | > 32 µg/mL | Active | Active | Active | > 32 µg/mL | – | – | – | – | – | – |
| CCCCCCc1c(O)c(Cl)cc2c1OC1(C2=O)C(Cl)=C(Cl)C(=O)N1Cc1ccc(C)cc1 (stereo unspecified) | Active | > 32 µg/mL | 1 µg/mL (≈ 1.97 µM) | 0.5 µg/mL (≈ 0.983 µM) | Active | Active | 0.5 µg/mL (≈ 0.983 µM) | 0.5 µg/mL (≈ 0.983 µM) | Active | Active | Active | 1 µg/mL (≈ 1.97 µM) | 150 nM | 0.25 µg/mL | – | – | – | – |
| C=CCN1C(=O)C(Cl)=C(Cl)C12Oc1c(cc(Cl)c(O)c1C)C2=O (stereo unspecified) | Active | > 32 µg/mL | > 32 µg/mL | > 32 µg/mL | Active | Active | > 32 µg/mL | > 32 µg/mL | Active | Active | Active | > 32 µg/mL | – | – | – | – | – | – |
| Cc1c(O)c(Cl)cc2c1OC1(C2=O)C(Cl)=C(Cl)C(=O)N1Cc1ccccc1 (stereo unspecified) | Active | > 32 µg/mL | > 32 µg/mL | 32 µg/mL (≈ 75.4 µM) | Active | Active | > 32 µg/mL | 32 µg/mL (≈ 75.4 µM) | Active | Active | Active | > 32 µg/mL | – | – | – | – | – | – |
| CCCCCCc1c(O)c(Cl)cc2c1OC1(C2=O)C(Cl)=C(Cl)C(=O)N1Cc1ccccc1 (stereo unspecified) | Active | > 32 µg/mL | 1 µg/mL (≈ 2.02 µM) | 1 µg/mL (≈ 2.02 µM) | Active | Active | 1 µg/mL (≈ 2.02 µM) | 2 µg/mL (≈ 4.04 µM) | Active | Active | Active | 2 µg/mL (≈ 4.04 µM) | 580 nM | 0.25 µg/mL | – | – | – | – |
| C=CCN1C(=O)C(Cl)=C(Cl)C12Oc1c(cc(Cl)c(O)c1CCCCCC)C2=O (stereo unspecified) | Active | > 32 µg/mL | 4 µg/mL (≈ 8.99 µM) | 4 µg/mL (≈ 8.99 µM) | Active | Active | 4 µg/mL (≈ 8.99 µM) | 4 µg/mL (≈ 8.99 µM) | Active | Active | Active | 8 µg/mL (≈ 18 µM) | – | – | – | – | – | – |
| CCCCCCCCCCCCN1C(=O)C(Cl)=C(Cl)C12Oc1c(cc(Cl)c(O)c1CCCCCC)C2=O (stereo unspecified) | Active | > 32 µg/mL | 8 µg/mL (≈ 14 µM) | 16 µg/mL (≈ 27.9 µM) | Active | Active | 16 µg/mL (≈ 27.9 µM) | 8 µg/mL (≈ 14 µM) | Active | Active | Active | 8 µg/mL (≈ 14 µM) | – | – | – | – | – | – |
| CCCCCCc1c(O)c(Cl)cc2c1OC1(C2=O)C(Cl)=C(Cl)C(=O)N1Cc1ccc(C(F)(F)F)cc1 (stereo unspecified) | Active | > 32 µg/mL | 2 µg/mL (≈ 3.55 µM) | 2 µg/mL (≈ 3.55 µM) | Active | Active | 2 µg/mL (≈ 3.55 µM) | 2 µg/mL (≈ 3.55 µM) | Active | Active | Active | 2 µg/mL (≈ 3.55 µM) | 570 nM | 1 µg/mL | – | – | – | – |
| CCCCCCc1c(O)c(Cl)cc2c1OC1(C2=O)C(Cl)=C(Cl)C(=O)N1CCc1ccccc1 (stereo unspecified) | Active | > 32 µg/mL | 1 µg/mL (≈ 1.97 µM) | 0.5 µg/mL (≈ 0.983 µM) | Active | Active | 0.5 µg/mL (≈ 0.983 µM) | 0.5 µg/mL (≈ 0.983 µM) | Active | Active | Active | 1 µg/mL (≈ 1.97 µM) | 410 nM | 0.25 µg/mL | – | – | < 5% | > 95% |
